This is an account of results in PubChem BioAssay.

For assay [1], the target named is Potassium voltage-gated channel subfamily E member 1 (Homo sapiens) + Potassium voltage-gated channel subfamily KQT member 1 (Homo sapiens) (UniProt P15382+P51787). As to the kind of experiment: KCNQ1/KCNE1 complex potentiators, confirmation, selectivity assay for KCNQ1 potentiator project, thallium flux, CHO-K1 KCNQ1/E1 cells (AID 493186;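 active means mean duplicate activation above the buffer control mean plus 5 SD of those controls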). The conditions noted are these: FluxOR thallium flux, at 10 µM. A digest of the protocol: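 Test system – CHO-K1 cells with KCNQ1/E1 · Measured by – FluxOR Tl+ flux fluorescence, kinetic read · Controls – buffer low control, R-L3 high control · Times – dye 90 min, compound 20 min, room temperature · Replication – duplicate wells per compound · Doses – one test concentration · Evaluation – fluorescence rise relative to baseline, as percent of R-L3 response above buffer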
Potassium voltage-gated channel subfamily E member 1 (Homo sapiens) + Potassium voltage-gated channel subfamily KQT member 1 (Homo sapiens), sequence (P51787 whole entry, looked up): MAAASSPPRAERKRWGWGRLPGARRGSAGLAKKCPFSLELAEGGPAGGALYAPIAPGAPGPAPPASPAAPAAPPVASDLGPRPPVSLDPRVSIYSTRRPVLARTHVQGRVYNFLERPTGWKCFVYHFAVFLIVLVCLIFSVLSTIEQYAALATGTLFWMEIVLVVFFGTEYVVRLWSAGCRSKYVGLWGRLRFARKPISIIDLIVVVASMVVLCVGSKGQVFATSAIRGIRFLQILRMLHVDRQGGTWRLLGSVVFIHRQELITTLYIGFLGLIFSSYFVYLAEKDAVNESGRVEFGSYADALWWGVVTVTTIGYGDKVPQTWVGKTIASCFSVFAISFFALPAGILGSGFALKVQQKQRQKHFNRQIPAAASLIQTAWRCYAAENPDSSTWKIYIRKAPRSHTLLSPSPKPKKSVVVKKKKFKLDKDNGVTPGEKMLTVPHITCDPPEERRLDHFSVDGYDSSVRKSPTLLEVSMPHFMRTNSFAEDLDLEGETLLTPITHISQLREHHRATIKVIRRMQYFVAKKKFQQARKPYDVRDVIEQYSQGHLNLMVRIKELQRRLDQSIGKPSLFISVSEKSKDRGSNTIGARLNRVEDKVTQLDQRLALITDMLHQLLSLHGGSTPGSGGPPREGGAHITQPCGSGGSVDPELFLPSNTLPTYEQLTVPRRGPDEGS

Assay [2] addresses Short transient receptor potential channel 4 (Mus musculus) (UniProt Q9QUQ5). As to the kind of experiment: mouse TRPC4 channel inhibitors, dose response, cell-based, HEK293 TRPC4/mu-opioid, Fluo-4 calcium (AID 434942). The conditions noted are these: HEK293 TRPC4/mu-opioid cells, DAMGO-evoked Fluo-4 calcium ratio; series mostly up to 20 µM.

The structures appear in SMILES notation. For part of these data: Potency and affinity values are given separately. Active and inactive are the calls of the source.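 How the source made its calls, unless noted: active means primary screen inhibitor hit that blocks the TRPC4 channel at some tested dose, yielding a dose curve; inactive means the rest.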

Short transient receptor potential channel 4 (Mus musculus), sequence (Q9QUQ5 whole entry, looked up): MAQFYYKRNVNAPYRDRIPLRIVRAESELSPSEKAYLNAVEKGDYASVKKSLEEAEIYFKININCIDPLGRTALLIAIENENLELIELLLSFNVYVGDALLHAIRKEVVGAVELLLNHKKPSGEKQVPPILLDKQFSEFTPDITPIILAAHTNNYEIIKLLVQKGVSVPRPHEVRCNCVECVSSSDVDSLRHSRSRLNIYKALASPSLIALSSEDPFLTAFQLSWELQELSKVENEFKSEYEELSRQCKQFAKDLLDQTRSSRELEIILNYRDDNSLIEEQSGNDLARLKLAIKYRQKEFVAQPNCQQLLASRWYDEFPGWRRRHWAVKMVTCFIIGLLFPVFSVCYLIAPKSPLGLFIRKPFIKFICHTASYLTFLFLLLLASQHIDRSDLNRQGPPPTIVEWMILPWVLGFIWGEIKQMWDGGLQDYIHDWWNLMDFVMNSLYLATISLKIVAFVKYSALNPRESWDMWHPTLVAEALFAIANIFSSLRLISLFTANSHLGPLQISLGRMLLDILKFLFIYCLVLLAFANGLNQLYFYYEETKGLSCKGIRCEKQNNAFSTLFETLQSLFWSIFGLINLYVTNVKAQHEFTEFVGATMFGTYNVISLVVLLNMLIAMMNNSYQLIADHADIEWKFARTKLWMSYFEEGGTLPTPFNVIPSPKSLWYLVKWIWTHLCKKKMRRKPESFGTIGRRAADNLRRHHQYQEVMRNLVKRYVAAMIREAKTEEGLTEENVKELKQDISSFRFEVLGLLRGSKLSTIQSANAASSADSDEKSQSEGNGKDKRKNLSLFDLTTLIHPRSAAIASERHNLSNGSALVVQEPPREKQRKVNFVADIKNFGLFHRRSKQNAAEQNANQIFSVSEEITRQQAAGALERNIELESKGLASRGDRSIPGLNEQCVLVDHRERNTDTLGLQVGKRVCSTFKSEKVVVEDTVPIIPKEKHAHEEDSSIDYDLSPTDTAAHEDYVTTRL

In the case of `CN(C)CC(CCC(CN(C)C)C(O)(c1ccccc1)c1ccccc1)C(O)(c1ccccc1)c1ccccc1` (centres undefined), the outcome in assay [1] was inactive. On to `Cc1ccc(-c2nnc(N3CCC(C)CC3)c3ccccc23)cc1C`, for which the outcome in assay [2] was inactive. Same read-out and setting: to `Cc1cc2oc(C(=O)N(Cc3ccccc3)C3CCS(=O)(=O)C3)cc(=O)c2cc1Cl` (centres undefined) belongs “inactive”.

`CC(C1CC2CCC1C2)n1c(-c2cccs2)n[nH]c1=S` (centres undefined): the outcome in assay [1] was inactive.

For `O=C(NCc1ccccc1)C1=C[C@H](c2ccc(C(F)(F)F)cc2)C[C@H](OCc2ccc(CO)cc2)O1`, in assay [2], the outcome was inactive. Take `COc1cc(NS(=O)(=O)c2ccc3ccccc3c2)c2ncccc2c1`: the outcome in assay [1] was inactive.

For the compound `CCCc1nc2oc3c(NCCN(C)C)ncnc3c2c2c1CCCC2`, the result in assay [1] was inactive. With `Cc1cc(OCC(=O)NC2CCCCC2)ccc1Cl`, in assay [2], the result was inactive. For `Cc1ccc(C(C)C)cc1OCCCCN1CCCC1`, the result in assay [2] was inactive.
